These results are taken from ChEMBL document CHEMBL1833861 (J Med Chem, 2011).

Structures are written as SMILES. Activity calls are given as the source filed them. No cut-off for these calls is given here.

Experiment [1] is filed under the species Rattus norvegicus. Nature of the experiment: Selectivity ratio of Ki for rat alpha4beta2 nAChR over Ki for rat alpha3beta4 nAChR.
Experiment [2] has as its target Neuronal acetylcholine receptor; alpha3/beta4 (Rattus norvegicus, UniProt P04757+P12392). Nature of the experiment: Displacement of [3H]epibatidine from rat alpha3beta4 nAChR receptor. In kind it is protein-complex assay. On the technique in general: Loss of bound radioactivity is the signal in a displacement assay; it reports binding, not function.
In experiment [3] the target is Neuronal acetylcholine receptor; alpha4/beta4 (Rattus norvegicus, UniProt P09483+P12392). Nature of the experiment: Displacement of [3H]epibatidine from rat alpha4beta4 nAChR receptor. In kind it is protein-complex assay.
Chain of Neuronal acetylcholine receptor; alpha4/beta4 (P09483 whole entry): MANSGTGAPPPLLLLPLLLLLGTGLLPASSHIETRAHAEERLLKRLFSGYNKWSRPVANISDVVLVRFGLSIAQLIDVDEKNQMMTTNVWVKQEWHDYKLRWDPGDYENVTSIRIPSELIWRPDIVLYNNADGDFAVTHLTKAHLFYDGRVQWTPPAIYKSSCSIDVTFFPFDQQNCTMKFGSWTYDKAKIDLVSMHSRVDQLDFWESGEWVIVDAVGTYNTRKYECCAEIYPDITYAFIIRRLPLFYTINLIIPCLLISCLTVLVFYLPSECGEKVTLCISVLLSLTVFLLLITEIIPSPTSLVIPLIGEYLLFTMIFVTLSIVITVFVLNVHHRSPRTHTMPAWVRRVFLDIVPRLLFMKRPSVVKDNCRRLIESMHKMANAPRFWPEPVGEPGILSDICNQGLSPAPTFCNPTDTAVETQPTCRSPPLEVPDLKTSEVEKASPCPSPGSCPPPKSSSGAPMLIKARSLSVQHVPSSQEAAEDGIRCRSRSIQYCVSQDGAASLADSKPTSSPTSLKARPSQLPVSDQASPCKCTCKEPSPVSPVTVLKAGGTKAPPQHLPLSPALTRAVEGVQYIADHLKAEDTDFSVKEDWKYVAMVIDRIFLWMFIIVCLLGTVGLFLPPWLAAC
Chain of Neuronal acetylcholine receptor; alpha4/beta4 (P12392 whole entry): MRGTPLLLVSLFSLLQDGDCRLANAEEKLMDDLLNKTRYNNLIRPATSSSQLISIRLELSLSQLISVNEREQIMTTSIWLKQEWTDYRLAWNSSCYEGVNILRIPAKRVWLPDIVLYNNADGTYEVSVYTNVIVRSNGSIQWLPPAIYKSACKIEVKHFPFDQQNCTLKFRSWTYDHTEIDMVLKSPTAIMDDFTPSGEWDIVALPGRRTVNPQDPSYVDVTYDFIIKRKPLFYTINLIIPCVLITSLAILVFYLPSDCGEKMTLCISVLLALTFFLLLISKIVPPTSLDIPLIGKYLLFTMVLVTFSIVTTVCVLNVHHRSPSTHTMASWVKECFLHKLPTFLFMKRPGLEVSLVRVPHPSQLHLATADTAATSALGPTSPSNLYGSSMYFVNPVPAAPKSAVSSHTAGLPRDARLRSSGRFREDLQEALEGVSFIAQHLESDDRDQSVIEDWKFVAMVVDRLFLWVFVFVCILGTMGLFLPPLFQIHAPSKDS
Experiment [4] has as its target Neuronal acetylcholine receptor; alpha3/beta2 (Rattus norvegicus, UniProt P04757+P12390). In words: Displacement of [3H]epibatidine from rat alpha3beta2 receptor. In kind it is protein-complex assay.
In experiment [5] the target is T1, Neuronal acetylcholine receptor; alpha4/beta2 (Homo sapiens, UniProt P17787+P43681). Nature of the experiment: Antagonist activity at human alpha4beta2 nAChR expressed in SH-EP1 cells assessed as inhibition of carbamylcholine-induced 86Rb+ ion efflux by liquid scintillation counting relative to mecamylamine. The experiment is classed as functional, cell-based.
T1 sequence (P17787 whole entry): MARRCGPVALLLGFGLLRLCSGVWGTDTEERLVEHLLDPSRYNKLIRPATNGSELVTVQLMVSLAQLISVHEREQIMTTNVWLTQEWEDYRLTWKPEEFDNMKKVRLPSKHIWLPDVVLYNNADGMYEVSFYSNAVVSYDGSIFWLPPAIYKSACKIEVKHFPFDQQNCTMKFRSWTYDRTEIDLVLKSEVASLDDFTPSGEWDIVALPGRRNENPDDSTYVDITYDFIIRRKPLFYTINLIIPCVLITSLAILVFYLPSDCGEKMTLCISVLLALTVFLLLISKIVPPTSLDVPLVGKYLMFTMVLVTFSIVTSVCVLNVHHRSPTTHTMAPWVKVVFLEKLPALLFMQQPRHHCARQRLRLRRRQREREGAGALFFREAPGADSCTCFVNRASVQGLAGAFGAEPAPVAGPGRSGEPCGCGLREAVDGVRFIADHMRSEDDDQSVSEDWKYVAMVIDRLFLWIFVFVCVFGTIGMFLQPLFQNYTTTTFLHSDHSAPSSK
T1 sequence (P43681 whole entry): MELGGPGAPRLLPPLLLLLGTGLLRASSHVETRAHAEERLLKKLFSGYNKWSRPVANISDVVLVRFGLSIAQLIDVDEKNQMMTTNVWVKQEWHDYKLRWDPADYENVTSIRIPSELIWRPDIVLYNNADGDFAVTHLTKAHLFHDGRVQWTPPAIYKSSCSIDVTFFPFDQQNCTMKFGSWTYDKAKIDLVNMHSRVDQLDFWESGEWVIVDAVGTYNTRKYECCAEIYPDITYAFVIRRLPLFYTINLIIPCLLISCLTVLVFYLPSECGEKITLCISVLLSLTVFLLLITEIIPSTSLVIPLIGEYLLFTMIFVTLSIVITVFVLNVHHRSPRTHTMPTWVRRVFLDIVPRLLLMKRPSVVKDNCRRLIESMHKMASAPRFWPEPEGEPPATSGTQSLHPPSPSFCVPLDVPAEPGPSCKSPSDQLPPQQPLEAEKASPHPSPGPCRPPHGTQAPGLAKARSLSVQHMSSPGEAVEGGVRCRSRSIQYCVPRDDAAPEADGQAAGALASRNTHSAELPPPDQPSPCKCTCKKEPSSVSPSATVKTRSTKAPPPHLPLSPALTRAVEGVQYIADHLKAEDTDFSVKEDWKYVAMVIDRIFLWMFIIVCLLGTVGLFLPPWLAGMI

Experiment [6] addresses Neuronal acetylcholine receptor; alpha2/beta4 (Rattus norvegicus, UniProt P12389+P12392). In words: Displacement of [3H]epibatidine from rat alpha2beta4 receptor. In kind it is protein-complex assay.
Experiment [7] deals with Neuronal acetylcholine receptor; alpha2/beta2 (Rattus norvegicus, UniProt P12389+P12390). Nature of the experiment: Displacement of [3H]epibatidine from rat alpha2beta2 receptor. In kind it is protein-complex assay.
Chain of Neuronal acetylcholine receptor; alpha2/beta2 (P12389 whole entry): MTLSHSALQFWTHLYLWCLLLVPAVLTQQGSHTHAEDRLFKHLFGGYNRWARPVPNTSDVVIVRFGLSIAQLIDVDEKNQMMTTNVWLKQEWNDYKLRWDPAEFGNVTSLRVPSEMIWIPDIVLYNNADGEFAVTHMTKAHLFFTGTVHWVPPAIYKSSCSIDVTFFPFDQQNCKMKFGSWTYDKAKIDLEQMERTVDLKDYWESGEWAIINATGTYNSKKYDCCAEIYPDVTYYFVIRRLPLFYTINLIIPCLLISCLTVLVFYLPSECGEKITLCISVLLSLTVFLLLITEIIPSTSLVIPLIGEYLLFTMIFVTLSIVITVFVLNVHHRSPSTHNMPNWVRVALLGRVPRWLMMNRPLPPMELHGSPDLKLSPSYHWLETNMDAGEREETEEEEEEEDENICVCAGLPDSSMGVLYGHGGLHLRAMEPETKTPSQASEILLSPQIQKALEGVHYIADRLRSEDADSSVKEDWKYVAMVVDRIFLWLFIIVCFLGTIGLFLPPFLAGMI
Chain of Neuronal acetylcholine receptor; alpha2/beta2 (P12390 whole entry): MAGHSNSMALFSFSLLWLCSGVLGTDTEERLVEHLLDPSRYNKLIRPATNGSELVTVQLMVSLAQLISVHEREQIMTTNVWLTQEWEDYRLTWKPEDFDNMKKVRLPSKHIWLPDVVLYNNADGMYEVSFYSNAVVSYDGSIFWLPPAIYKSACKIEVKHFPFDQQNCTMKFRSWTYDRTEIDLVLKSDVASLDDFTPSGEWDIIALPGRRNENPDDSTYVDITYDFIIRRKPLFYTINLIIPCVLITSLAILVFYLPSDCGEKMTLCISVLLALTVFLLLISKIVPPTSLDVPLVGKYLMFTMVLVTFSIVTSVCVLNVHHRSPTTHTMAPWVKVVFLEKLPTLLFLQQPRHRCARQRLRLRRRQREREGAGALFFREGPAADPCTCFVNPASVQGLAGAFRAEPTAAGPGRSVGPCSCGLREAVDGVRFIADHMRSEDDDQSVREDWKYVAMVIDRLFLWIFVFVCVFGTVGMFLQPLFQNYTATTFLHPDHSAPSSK
For experiment [8], the system named is Mus musculus. In words: Antidepressant activity in BALB/cJ mouse assessed as decrease in immobility time at 30 mg/kg, ip after 30 mins by forced swim test. In kind it is functional, organism-based. Also on record: dose 30 mg/kg. Summed up: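 Male BALB/cJ mice, 8–10 weeks old; compound in injectable water given ip at 10 mL/kg. Sertraline (10 or 20 mg/kg) served as positive control. 30 min post-dose, each mouse placed in a glass cylinder with 12 cm of 23 ± 1 °C water; immobility (floating) timed over a 6 min trial. n = 10/group; ANOVA with post hoc test.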

Experiment [9] has as its target T1, Neuronal acetylcholine receptor; alpha4/beta2. Nature of the experiment: Antagonist activity at human alpha4beta2 nAChR expressed in SH-EP1 cells assessed as inhibition of carbamylcholine-induced 86Rb+ ion efflux by liquid scintillation counting. The experiment is classed as functional, cell-based.
In experiment [10] the target is T2, Neuronal acetylcholine receptor; alpha4/beta2 (Rattus norvegicus, UniProt P09483+P12390). Nature of the experiment: Displacement of [3H]epibatidine from rat alpha4beta2 receptor expressed in HEK cells. In kind it is cell-based, HEK293. The essentials:
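Competition binding of [3H]epibatidine to membrane fractions from HEK cells stably transfected with rat α4 and β2 subunits; Ki values for blockade of specific binding.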

In experiment [11] the target is T1, Neuronal acetylcholine receptor; alpha4/beta2. Nature of the experiment: Agonist activity at human alpha4beta2 nAChR expressed in human SH-EP1 cells assessed as increase of carbamylcholine-induced 86Rb+ ion efflux by liquid scintillation counting. In kind it is functional, cell-based.
Experiment [12] deals with T2, Neuronal acetylcholine receptor; alpha4/beta2. In words: Displacement of [3H]epibatidine from rat alpha4beta2 nAChR receptor. In kind it is protein-complex assay.
The target of experiment [13] is T1, Neuronal acetylcholine receptor; alpha4/beta2. In words: Agonist activity at human alpha4beta2 nAChR expressed in human SH-EP1 cells assessed as increase of carbamylcholine-induced 86Rb+ ion efflux by liquid scintillation counting relative to carbamylcholine. The experiment is classed as functional, cell-based.

T2 sequence (P09483 whole entry): as the sequence (P09483 whole entry) above
T2 sequence (P12390 whole entry): as the sequence (P12390 whole entry) above
Chain of Neuronal acetylcholine receptor; alpha3/beta4 (P04757 whole entry): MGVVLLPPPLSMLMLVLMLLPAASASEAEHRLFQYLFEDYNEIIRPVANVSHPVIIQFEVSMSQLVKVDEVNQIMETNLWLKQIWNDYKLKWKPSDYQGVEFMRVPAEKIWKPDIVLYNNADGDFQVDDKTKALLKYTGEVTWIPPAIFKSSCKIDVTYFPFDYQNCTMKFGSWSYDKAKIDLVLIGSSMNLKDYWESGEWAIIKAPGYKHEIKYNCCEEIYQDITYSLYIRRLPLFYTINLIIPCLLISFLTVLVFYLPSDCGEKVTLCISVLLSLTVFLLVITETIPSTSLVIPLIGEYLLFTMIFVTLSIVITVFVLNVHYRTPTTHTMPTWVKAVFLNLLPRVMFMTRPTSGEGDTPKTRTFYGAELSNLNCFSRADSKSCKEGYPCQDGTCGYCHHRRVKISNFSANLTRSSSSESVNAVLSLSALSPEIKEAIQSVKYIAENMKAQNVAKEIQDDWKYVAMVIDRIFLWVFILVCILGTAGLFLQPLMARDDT
Chain of Neuronal acetylcholine receptor; alpha3/beta4 (P12392 whole entry): as the sequence (P12392 whole entry) above
Chain of Neuronal acetylcholine receptor; alpha3/beta2 (P04757 whole entry): as the sequence (P04757 whole entry) above
Chain of Neuronal acetylcholine receptor; alpha3/beta2 (P12390 whole entry): as the sequence (P12390 whole entry) above
Chain of Neuronal acetylcholine receptor; alpha2/beta4 (P12389 whole entry): as the sequence (P12389 whole entry) above
Chain of Neuronal acetylcholine receptor; alpha2/beta4 (P12392 whole entry): as the sequence (P12392 whole entry) above

Broadly, the Ki is the equilibrium dissociation constant of an inhibitor or competing ligand from its target. A lower Ki goes with higher affinity. What is called IC50 is the concentration that gives 50% inhibition. By EC50 is commonly meant the concentration needed to bring the measured effect to its halfway point. On to `OCc1cc(-c2cncc(OC[C@@H]3CCN3)c2)on1`, for which the Ratio Ki in [1] was found to be 20000. Also, the Ki in experiment [2] came out at 6660 nM; in experiment [3] it was 81 nM; in [4], 2.9 nM; in experiment [6] it was 310 nM; in experiment [7], 0.32 nM; in experiment [10] it was 0.31 nM. For the same compound, in experiment [12], the Ki was 0.31 nM. Besides, the figures for the Efficacy in [5] and in experiment [13] were 66% and 13%, respectively. Moreover, the result in experiment [8] was Active. In experiment [9], the IC50 was determined as 16 nM. For the same compound, the EC50 in experiment [11] was 25 nM.
